The results in this text go back to ChEMBL document CHEMBL3112520, “Synthesis and biological evaluation of 2,5-di(7-indolyl)-1,3,4-oxadiazoles, and 2- and 7-indolyl 2-(1,3,4-thiadiazolyl)ketones as antimicrobials” (Bioorg Med Chem, 2014).

The structures appear in SMILES notation. Active and inactive are the calls of the source. No cut-off for these calls is given here.

For data set [1], the system named is Bacillus subtilis. As to the kind of experiment: Antibacterial activity against Bacillus subtilis 168 assessed as growth inhibition at late exponential phase at 200 uM after 16 hrs. The class given is functional. The following applies: for growth inhibition (GI): subsp. subtilis str. 168; for inhibition of growth at 200 µM: subsp. subtilis str. 168, 16 h, read-out: GI. A digest of the protocol:
(§1)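 Compounds were made up as 50 mM DMSO stocks and diluted in LB medium to 200 µM. Cultures were grown at 37 °C with 600 rpm shaking. OD600 was read every 10 min for 16 h, with LB as the blank. Samples were run in triplicate, and growth curves were compared with cells given equal amounts of DMSO.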

The nature of data set [2]: Inhibition of RNA polymerase-sigma factor (unknown origin) interaction at 15 uM after 1 hr by ELISA. A digest of the protocol:
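ELISA: purified full-length σA (250 nM in PBS) was coated overnight at 4 °C, then blocked with 1% (w/v) BSA in PBS at room temperature. After PBS/Tween-20 washes, rabbit anti-GST (1:2000) and then HRP goat anti-rabbit (1:2000) were each applied for 1 h at room temperature. TMB substrate was added, shaken for 6 min at room temperature, and absorbance read at 600 nm.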
On the technique in general: ELISA stands for enzyme-linked immunosorbent assay.

Data set [3] has as its system Escherichia coli. As to the kind of experiment: Antibacterial activity against Escherichia coli DH5[alpha] assessed as growth inhibition at late exponential phase at 200 uM after 16 hrs. The class given is functional. The note with it: for inhibition of growth at 200 µM: read-out: GI. A digest of the protocol: as §1
A short description of data set [4]: Solubility of the compound. The class given is physicochemical.

As a reminder, the inhibition is the change of the read-out against control, counted positive when it falls. Lower therefore signals little suppression. For the molecule `COc1cc(OC)c2c(-c3ccc(Cl)cc3)c[nH]c2c1-c1nnc(-c2c(OC)cc(OC)c3c(-c4ccc(Cl)cc4)c[nH]c23)o1`, the “growth inhibition (GI)” value in data set [1] and in data set [3] was “inactive” each time. In addition, in data set [2], the inhibition is 17.8%.

Turning to `COc1cc(OC)c2c(-c3ccccc3)c(-c3ccccc3)[nH]c2c1C(=O)NNC(=O)c1c(OC)cc(OC)c2c(-c3ccccc3)c(-c3ccccc3)[nH]c12`, the solubility entry in data set [4] is “ND(Insoluble)”.

Turning to `COc1cc(OC)c2c(-c3ccc(Br)cc3)c[nH]c2c1-c1nnc(-c2c(OC)cc(OC)c3c(-c4ccc(Br)cc4)c[nH]c23)o1`, the “growth inhibition (GI)” value in data set [1] and in data set [3] was “inactive” each time. Also, the inhibition in data set [2] was found to be 16.8%.

Consider `COc1cc(OC)c2c(-c3ccc(Cl)cc3)c[nH]c2c1C(=O)NNC(=O)c1c(OC)cc(OC)c2c(-c3ccc(Cl)cc3)c[nH]c12`, for which, in data set [1], the inhibition of growth at 200 µM is 29.8%. Also, in data set [2], the inhibition was 62.6%. Moreover, in data set [3], the “growth inhibition (GI)” value is “inactive”.

Turning to `COc1cc(OC)c2c(-c3ccccc3)c(-c3ccccc3)[nH]c2c1-c1nnc(-c2c(OC)cc(OC)c3c(-c4ccccc4)c(-c4ccccc4)[nH]c23)o1`, the solubility result in data set [4] is on record as “ND(Insoluble)”.

As for `COc1cc(OC)c2c(-c3ccc(Br)cc3)c(C(=O)C(=O)NNC(=S)N(C)C)[nH]c2c1`, the results for the inhibition of growth at 200 µM in data set [1] and in data set [3] were 69.9% and 70%, respectively. This molecule also showed an inhibition in data set [2] of 20.8%.

Turning to `COc1cc(OC)c2c(-c3ccccc3)c(-c3ccccc3)[nH]c2c1-c1nnc(-c2nnc(-c3c(OC)cc(OC)c4c(-c5ccccc5)c(-c5ccccc5)[nH]c34)o2)o1`, the solubility entry in data set [4] is given as “ND(Insoluble)”.

For the molecule `COc1cc(OC)c2c(-c3ccc(Br)cc3)c[nH]c2c1C(=O)NNC(=O)c1c(OC)cc(OC)c2c(-c3ccc(Br)cc3)c[nH]c12`, the inhibition of growth at 200 µM in data set [1] was 14.3%; in data set [3] it was 37.4%. The molecule further yielded an inhibition in data set [2] of 39.5%.

Consider `COc1cc(OC)c2c(-c3ccccc3)c(-c3ccccc3)[nH]c2c1C(=O)NNC(=O)C(=O)NNC(=O)c1c(OC)cc(OC)c2c(-c3ccccc3)c(-c3ccccc3)[nH]c12`, for which the solubility entry in data set [4] is “ND(Insoluble)”.

Take `COc1cc(OC)c2c(-c3ccc(Br)cc3)c(C(=O)c3nnc(N(C)C)s3)[nH]c2c1`: the “growth inhibition (GI)” value in data set [1] was “inactive”. In addition, in data set [2], the inhibition stood at 19%. For the same molecule, the inhibition of growth at 200 µM in data set [3] amounted to 16.8%.

`COc1cc(OC)c2c(-c3ccccc3)c(-c3ccccc3)[nH]c2c1C(=O)C(=O)NNC(=O)C(=O)c1c(OC)cc(OC)c2c(-c3ccccc3)c(-c3ccccc3)[nH]c12`: the solubility entry in data set [4] is recorded as “ND(Insoluble)”.

For `COc1cc(OC)c2c(-c3ccc(Cl)cc3)c(C(=O)C(=O)NNC(=S)N(C)C)[nH]c2c1`, the inhibition of growth at 200 µM is 32.5% in data set [1] and 47% in data set [3]. Moreover, in data set [2], the inhibition was 20.4%.

For `COc1cc(OC)c2c(-c3ccc(Cl)cc3)c(C(=O)c3nnc(N(C)C)s3)[nH]c2c1`, the “growth inhibition (GI)” value in data set [1] is “inactive”. In data set [2], this molecule showed an inhibition of 17.2%. Also, the inhibition of growth at 200 µM in data set [3] turned out to be 10.6%.
